Reference: ChEMBL document CHEMBL1125423, “Potent and systemically active aminopeptidase N inhibitors designed from active-site investigation” (J Med Chem, 1992)

Key:
[1] = biological target: T1, Aminopeptidase N (Sus scrofa, UniProt P15145); assay: Inhibition of [3H]Leu-enkephalin binding to Aminopeptidase N from hog kidney
T1 sequence (P15145 whole entry): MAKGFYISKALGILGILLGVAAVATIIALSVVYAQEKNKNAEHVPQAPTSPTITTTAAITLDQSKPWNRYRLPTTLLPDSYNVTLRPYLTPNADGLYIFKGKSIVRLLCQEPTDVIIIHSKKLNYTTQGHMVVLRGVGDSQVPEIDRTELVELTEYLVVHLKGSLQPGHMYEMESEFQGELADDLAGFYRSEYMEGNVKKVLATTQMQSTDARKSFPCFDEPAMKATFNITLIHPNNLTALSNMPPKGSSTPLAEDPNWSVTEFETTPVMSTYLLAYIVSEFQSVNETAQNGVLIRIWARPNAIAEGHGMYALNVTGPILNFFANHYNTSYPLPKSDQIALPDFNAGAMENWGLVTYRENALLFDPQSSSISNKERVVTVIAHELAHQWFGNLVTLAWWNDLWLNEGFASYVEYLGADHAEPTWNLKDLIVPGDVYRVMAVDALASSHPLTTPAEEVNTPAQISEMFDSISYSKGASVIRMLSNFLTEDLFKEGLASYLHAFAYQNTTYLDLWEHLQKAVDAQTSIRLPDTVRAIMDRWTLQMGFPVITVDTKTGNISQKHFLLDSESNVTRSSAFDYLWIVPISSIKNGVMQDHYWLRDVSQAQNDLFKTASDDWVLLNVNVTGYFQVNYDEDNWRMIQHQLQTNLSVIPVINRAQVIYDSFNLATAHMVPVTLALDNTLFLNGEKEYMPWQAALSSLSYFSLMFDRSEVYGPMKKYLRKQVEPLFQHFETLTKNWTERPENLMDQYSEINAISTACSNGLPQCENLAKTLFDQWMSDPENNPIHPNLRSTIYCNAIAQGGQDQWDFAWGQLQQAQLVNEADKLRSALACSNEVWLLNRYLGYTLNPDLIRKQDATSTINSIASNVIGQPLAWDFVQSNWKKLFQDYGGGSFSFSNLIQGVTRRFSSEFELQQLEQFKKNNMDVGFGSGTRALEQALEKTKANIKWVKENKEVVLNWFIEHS
In short: (§1)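 Hog kidney APN preincubated 15 min at 25 °C with rising inhibitor concentrations in 50 mM Tris-HCl pH 7.4; thiols supplied as disulfides reduced in situ with 100 equiv DTT. [3H]Tyr1-Leu5-enkephalin added at 10 nM final (Km 50 μM); reaction stopped after 15 min with HCl. Released [3H]Tyr separated on polystyrene beads; IC50 determined.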

[2] = biological target: T1, Aminopeptidase N; assay: Compound was tested for inhibitory potency against aminopeptidase N from hog kidney, using [3H]Leu-enkephalin as substrate; in short: as §1
[3] = system: Mus musculus; assay: Compound (40 mg/kg) was tested for antinociceptive responses induced in hot plate test in mice after an iv dose of acetorphan 10 mg/kg.; type: functional
In short: (§2)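 Male Swiss mice (20–22 g); agents given iv under disulfide form together with acetorphan 10 mg/kg, in ethanol 10%/cremophor EL 10%/water 80% at 0.1 mL per 10 g; vehicle-injected controls. Jump latency read on hot plate at 55 ± 0.5 °C 15 min after injection, cut-off 240 s. % analgesia = (test − control latency)/(cut-off − control latency) × 100; ANOVA then Dunnett's t test.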

[4] = system: Mus musculus; assay: Compound (20 mg/kg) was tested for antinociceptive responses induced in hot plate test in mice after an iv dose of acetorphan 10 mg/kg.; type: functional; in short: as §2
[5] = system: Mus musculus; assay: Compound( 5 mg/kg) was tested for antinociceptive responses induced in hot plate test in mice(% analgesia) after an iv dose of acetorphan 10 mg/kg.; type: functional
In short: (§3)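 Male Swiss mice (20–22 g) given compound as disulfide form iv, coadministered with acetorphan 10 mg/kg, in ethanol (10%)/cremophor EL (10%)/water (80%) vehicle, 0.1 mL per 10 g; controls got vehicle. Hot plate at 55 ± 0.5 °C 15 min later; jump latency recorded, cut-off 240 s. % analgesia = (test − control latency)/(cut-off − control latency) × 100; ANOVA then Dunnett's t test.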

[6] = system: Mus musculus; assay: Compound( 5 mg/kg) was tested for antinociceptive responses induced in hot plate test in mice after an iv dose of acetorphan 10 mg/kg.; type: functional; in short: as §2
[7] = system: Mus musculus; assay: Compound( 10 mg/kg) was tested for antinociceptive responses induced in hot plate test in mice after an iv dose of acetorphan 10 mg/kg.; type: functional; in short: as §3
[8] = system: Mus musculus; assay: Compound( 20 mg/kg) was tested for antinociceptive responses induced in hot plate test in mice after an iv dose of acetorphan 10 mg/kg.; type: functional; in short: as §3
[9] = system: Mus musculus; assay: Compound (10 mg/kg) was tested for antinociceptive responses induced in hot plate test in mice after an iv dose of acetorphan 10 mg/kg.; type: functional; in short: as §2

IC50 [1]	SMILES	Jump latency time [3]	Jump latency time [4]	other results
4000 nM	CNC(CS)CC(C)C (centres undefined)	–	–	–
160000 nM	SCC(Cc1ccccc1)NCc1ccccc1 (centres undefined)	–	–	–
–	NC(CS)CC1CCCCC1 (centres undefined)	–	–	IC50 [2]: 45 nM
130 nM	NC(CS)Cc1ccc2ccccc2c1 (centres undefined)	132.8 s	106.6 s	–
40 nM	CC(C)(C)SCC(N)CS (centres undefined)	–	–	–
–	NC(CS)Cc1ccccc1 (centres undefined)	–	–	ED50 [5]: 12 mg/kg; Jump latency time [6]: 90 s; Jump latency time [7]: 147.9 s; Jump latency time [8]: 204.2 s
–	C[S+]([O-])CCC(N)CS (centres undefined)	–	240 s	Jump latency time [6]: 216.9 s; Jump latency time [9]: 236 s
90 nM	NC(CS)CSCc1ccccc1 (centres undefined)	233.6 s	232.2 s	–
–	NC(CS)c1ccccc1 (centres undefined)	–	–	IC50 [2]: 25 nM
–	NC(CS)Cc1ccc(O)cc1 (centres undefined)	166.4 s	119 s	IC50 [2]: 45 nM; Jump latency time [6]: 112.9 s
–	CSCCC(N)CS (centres undefined)	–	240 s	Jump latency time [6]: 200.8 s; Jump latency time [9]: 225.4 s
–	NC(CC(=O)O)Cc1ccccc1 (centres undefined)	–	–	IC50 [2]: 800000 nM
22 nM	CC(C)CC(N)CS (centres undefined)	240 s	225.6 s	–
80000 nM	NC(CSCc1ccccc1)Cc1ccccc1 (centres undefined)	–	–	–
56 nM	NC(CS)COCc1ccccc1 (centres undefined)	229.4 s	166.5 s	–

SMILES	IC50 [1]	Jump latency time [3]	Jump latency time [4]	other results
NC(Cc1ccccc1)CP(=O)(O)O (centres undefined)	500000 nM	–	–	–
